Reference: ChEMBL document CHEMBL2331335, “Synthesis of hemslecin A derivatives: a new class of hepatitis B virus inhibitors” (Bioorg Med Chem Lett, 2013)

What was measured:
[1] = Cytotoxicity against human HepG2.2.15 cells; type: cell-based, HepG2 2.2.15
Outline: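 Cytotoxicity was tested in HepG 2.2.15 cells alongside the anti-HBV assay. CC50 was taken as the compound concentration required to destroy 50% of the cells.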

Hepatitis B virus [2] = experiment: Antiviral activity against HBV infected in human HepG2.2.15 cells assessed as inhibition of viral DNA replication; type: functional, organism-based; conditions: HepG2 2.2.15
Outline: (§1)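 Assayed in HBV-producing HepG 2.2.15 cells, with tenofovir as positive control. HBsAg, HBeAg and HBV DNA replication were each measured, and IC50 was taken as the compound concentration giving 50% inhibition of the given marker.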

Hepatitis B virus [3] = experiment: Antiviral activity against HBV infected in human HepG2.2.15 cells assessed as inhibition of viral e antigen production; type: functional, organism-based; conditions: HepG2 2.2.15; outline: as §1
[4] = Selectivity index, ratio of CC50 for human HepG2.2.15 cells to IC50 for HBV infected in human HepG2.2.15 cells assessed as inhibition of viral DNA replication; type: functional
Outline: (§2)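 Selectivity index was calculated as CC50 (HepG 2.2.15 cytotoxicity) divided by IC50 for the given marker (HBV DNA replication, HBeAg or HBsAg), all measured in HepG 2.2.15 cells.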

Hepatitis B virus [5] = experiment: Antiviral activity against HBV infected in human HepG2.2.15 cells assessed as inhibition of viral surface antigen production; type: functional, organism-based; conditions: HepG2 2.2.15; outline: as §1
[6] = Selectivity index, ratio of CC50 for human HepG2.2.15 cells to IC50 for HBV infected in human HepG2.2.15 cells assessed as inhibition of viral e antigen production; type: functional; outline: as §2
[7] = Selectivity index, ratio of CC50 for human HepG2.2.15 cells to IC50 for HBV infected in human HepG2.2.15 cells assessed as inhibition of viral surface antigen production; type: functional; outline: as §2

IC50 (Hepatitis B virus [2]) [µM]	IC50 (Hepatitis B virus [3]) [µM]	IC50 (Hepatitis B virus [5]) [µM]	SMILES	CC50 [1] [µM]	Ratio CC50/IC50 [4]	Ratio CC50/IC50 [6]	Ratio CC50/IC50 [7]
10	> 560	> 560	CCOCC(=O)O[C@H]1C[C@@H]2C(=CC[C@@H]3[C@@]2(C)C(=O)C[C@]2(C)[C@@H]([C@@](C)(O)C(=O)CCC(C)(C)OC(C)=O)[C@H](OC(=O)COCC)C[C@@]32C)C(C)(C)[C@@H]1OC(=O)COCC	> 560	>55.8		
6.1	> 12.4	> 12.4	CCCC(=O)O[C@H]1C[C@@H]2C(=CC[C@@H]3[C@@]2(C)C(=O)C[C@]2(C)[C@@H]([C@@](C)(O)C(=O)CCC(C)(C)OC(C)=O)[C@H](O)C[C@@]32C)C(C)(C)[C@@H]1O	12.4	2	<1	<1
3.1	17	18.4	CCC(=O)O[C@@H]1[C@@H](O)C[C@@H]2C(=CC[C@@H]3[C@@]2(C)C(=O)C[C@]2(C)[C@@H]([C@@](C)(O)C(=O)CCC(C)(C)OC(C)=O)[C@H](O)C[C@@]32C)C1(C)C	100	31.9	5.9	5.5
9.8	46.7	22.4	CC(=O)O[C@H]1C[C@@H]2C(=CC[C@@H]3[C@@]2(C)C(=O)C[C@]2(C)[C@@H]([C@@](C)(O)C(=O)CCC(C)(C)OC(C)=O)[C@H](O)C[C@@]32C)C(C)(C)[C@@H]1OC(C)=O	546	55.6	11.7	24.3
4.7	> 6.3	> 6.3	CCCC(=O)O[C@@H]1[C@@H](O)C[C@@H]2C(=CC[C@@H]3[C@@]2(C)C(=O)C[C@]2(C)[C@@H]([C@@](C)(O)C(=O)CCC(C)(C)OC(C)=O)[C@H](O)C[C@@]32C)C1(C)C	6.3	1.3	<1	<1
> 1110	592	> 1110	COCC(=O)O[C@H]1C[C@H]2[C@]3(C)C(=O)C[C@]4(C)[C@@H]([C@@](C)(O)C(=O)CCC(C)(C)OC(C)=O)[C@H](OC(=O)COC)C[C@@]4(C)[C@@H]3C[C@H]3O[C@]32C(C)(C)[C@@H]1OC(=O)COC	> 1110		>1.9	
> 618	401	> 618	CCCC(=O)O[C@H]1C[C@H]2[C@]3(C)C(=O)C[C@]4(C)[C@@H]([C@@](C)(O)C(=O)CCC(C)(C)OC(C)=O)[C@H](OC(=O)CCC)C[C@@]4(C)[C@@H]3C[C@H]3O[C@]32C(C)(C)[C@@H]1OC(=O)CCC	> 618		>2	

Second part, the molecule before the results:

SMILES	IC50 (Hepatitis B virus [2]) [µM]	IC50 (Hepatitis B virus [3]) [µM]	IC50 (Hepatitis B virus [5]) [µM]	CC50 [1] [µM]	Ratio CC50/IC50 [4]	Ratio CC50/IC50 [6]	Ratio CC50/IC50 [7]
CCC(=O)O[C@H]1C[C@@H]2C(=CC[C@@H]3[C@@]2(C)C(=O)C[C@]2(C)[C@@H]([C@@](C)(O)C(=O)CCC(C)(C)OC(C)=O)[C@H](O)C[C@@]32C)C(C)(C)[C@@H]1OC(=O)CC	7.2	596	9.9	> 596	>83.4	>1	>60
CC(=O)OC(C)(C)CCC(=O)[C@](C)(O)[C@H]1[C@H](O)C[C@@]2(C)[C@@H]3CC=C4[C@@H](C[C@H](O)[C@@H](O)C4(C)C)[C@]3(C)C(=O)C[C@]12C [HEMSLECIN A]	11.4	> 66.2	> 66.2	66.2	5.8	<1	<1
CC(=O)O[C@@H]1[C@@H](O)C[C@@H]2C(=CC[C@@H]3[C@@]2(C)C(=O)C[C@]2(C)[C@@H]([C@@](C)(O)C(=O)CCC(C)(C)OC(C)=O)[C@H](O)C[C@@]32C)C1(C)C	2.8	> 254	190	254	89.7	<1	1.3
COCC(=O)O[C@H]1C[C@H]2[C@]3(C)C(=O)C[C@]4(C)[C@@H]([C@@](C)(O)C(=O)CCC(C)(C)OC(C)=O)[C@H](OC(=O)COC)C[C@@]4(C)[C@@H]3C[C@@H](O)[C@@]2(OC(=O)c2cccc(Cl)c2)C(C)(C)[C@@H]1OC(=O)COC	> 1740	> 1740	> 1740	> 1740			
CCC(=O)O[C@H]1C[C@@H]2C(=CC[C@@H]3[C@@]2(C)C(=O)C[C@]2(C)[C@@H]([C@@](C)(O)C(=O)CCC(C)(C)OC(C)=O)[C@H](OC(C)=O)C[C@@]32C)C(C)(C)[C@@H]1OC(=O)CC	19	> 650	> 650	> 650	>34.2		
